Laboratory results taken from ChEMBL document CHEMBL4000167, “Chlorotheolides A and B, Spiroketals Generated via Diels-Alder Reactions in the Endophytic Fungus Pestalotiopsis theae” (J Nat Prod, 2016).
The source made the active and inactive calls. No cut-off for these calls is given here.

Experiments:
[1] = system: HeLa; assay: Antiproliferative activity against human HeLa cells at 20 ug/ml after 48 hrs by MTS assay; type: functional, cell-based
In short: (§1)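 Cells seeded at (2−5) × 10^3 per well in 96-well plates and allowed to attach overnight. Medium was then replaced with medium containing test compound by serial dilution from 100 mM DMSO stocks, or 0.1% DMSO, with cisplatin as positive control. Incubation was 48 h at 37 °C in 5% CO2, then MTS was added for 90 min at 37 °C. Absorbance read at 490 nm; triplicate.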

[2] = system: MCF7; assay: Antiproliferative activity against human MCF7 cells at 20 ug/ml after 48 hrs by MTS assay; type: functional, cell-based; in short: as §1
[3] = system: HeLa; assay: Induction of autophagy in human HeLa cells assessed as accumulation of membrane vacuoles at 10 uM at 2 hrs by transmission electron microscopic method; type: functional, cell-based
In short: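 HeLa cells treated with 10 μM for 2 h, then washed in PBS, trypsinized and pelleted. Pellets fixed in 4% paraformaldehyde at 4 °C overnight and postfixed in 1% OsO4 in cacodylate buffer for 1 h at RT. They were then dehydrated in ethanol, rinsed in propylene oxide and embedded in Spurr resin. Thin sections examined by TEM.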

[4] = system: HeLa; assay: Induction of autophagy in human HeLa cells assessed as increase in punctate LC3 accumulation at 10 uM after 2 hrs by immunofluorescence method; type: functional, cell-based
In short: (§2)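 They were fixed in 4% paraformaldehyde and permeabilized in Ca/Mg-free PBS with 0.1% Triton X-100 and 0.5% BSA. Staining used anti-LC3 and Alexa Fluor secondaries, with DAPI mounting. LC3 puncta were counted by fluorescence microscopy.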

[5] = system: HeLa; assay: Induction of autophagy in human HeLa cells assessed as increase in punctate LC3 accumulation at 10 uM after 2 hrs in presence of chloroquine by immunofluorescence method; type: functional, cell-based; in short: as §2
[6] = system: HeLa; assay: Induction of autophagy in human HeLa cells assessed as effect on ratio of LC3-2 to actin at 1 uM after 2 hrs by immunoblot method relative to control; type: functional
In short: (§3)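 Lysis in Tris-HCl pH 7.4 buffer with EDTA, EGTA, DTT, 1% Triton X-100, 1% SDS and protease inhibitors. SDS-PAGE, PVDF transfer, HRP secondary antibodies, ECL detection. LC3-II band expressed as a ratio to actin.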

[7] = system: HeLa; assay: Induction of autophagy in human HeLa cells assessed as effect on ratio of LC3-2 to actin at 1 uM after 2 hrs in presence of chloroquine by immunoblot method relative to control; type: functional; in short: as §3
[8] = system: HeLa; assay: Induction of autophagy in human HeLa cells assessed as effect on ratio of SQSTM1/p62 to actin at 1 uM after 2 hrs by immunoblot method relative to control; type: functional
In short: (§4)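 Lysis used Triton X-100/glycerol buffer: 50 mM Tris-HCl pH 7.4, 4 mM EDTA, 2 mM EGTA, 1 mM DTT, 1% Triton X-100, 1% SDS and protease inhibitors. Lysates were run on SDS-PAGE, blotted to PVDF and detected by HRP secondaries with ECL. p62/actin ratio calculated.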

[9] = system: HeLa; assay: Induction of autophagy in human HeLa cells assessed as effect on ratio of SQSTM1/p62 to actin at 10 uM after 2 hrs by immunoblot method relative to control; type: functional; in short: as §4
[10] = system: HeLa; assay: Induction of autophagy in human HeLa cells assessed as effect on ratio of SQSTM1/p62 to actin at 20 uM after 2 hrs by immunoblot method relative to control; type: functional; in short: as §4
[11] = system: HeLa; assay: Induction of autophagy in human HeLa cells assessed as effect on ratio of SQSTM1/p62 to actin at 1 uM after 2 hrs in presence of chloroquine by immunoblot method relative to control; type: functional; in short: as §4
[12] = system: HeLa; assay: Induction of autophagy in human HeLa cells assessed as effect on ratio of SQSTM1/p62 to actin at 10 uM after 2 hrs in presence of chloroquine by immunoblot method relative to control; type: functional; in short: as §4
[13] = system: HeLa; assay: Induction of autophagy in human HeLa cells assessed as effect on ratio of SQSTM1/p62 to actin at 20 uM after 2 hrs in presence of chloroquine by immunoblot method relative to control; type: functional; in short: as §4
[14] = system: HeLa; assay: Induction of autophagy in human HeLa cells assessed as effect on ratio of LC3-2 to actin at 10 uM after 2 hrs by immunoblot method relative to control; type: functional; in short: as §3
[15] = system: HeLa; assay: Induction of autophagy in human HeLa cells assessed as effect on ratio of LC3-2 to actin at 20 uM after 2 hrs by immunoblot method relative to control; type: functional; in short: as §3
[16] = system: HeLa; assay: Induction of autophagy in human HeLa cells assessed as effect on ratio of LC3-2 to actin at 10 uM after 2 hrs in presence of chloroquine by immunoblot method relative to control; type: functional; in short: as §3
[17] = system: HeLa; assay: Induction of autophagy in human HeLa cells assessed as effect on ratio of LC3-2 to actin at 20 uM after 2 hrs in presence of chloroquine by immunoblot method relative to control; type: functional; in short: as §3
[18] = system: HeLa; assay: Induction of autophagy in human HeLa cells assessed as effect on ratio of SQSTM1/p62 to actin at 15 uM after 2 hrs by immunoblot method relative to control; type: functional; in short: as §4

Compound: COC(=O)C1=CC(OC)=C(Cl)C(=O)C12OC(=O)c1c(O)cc(C)cc1O2 (stereo not given)
- inhibition [1]: inactive
- inhibition [2]: inactive

Compound: CCCCCCCC1=COC(=O)[C@]12C[C@]1(C(=O)OC)C=C(OC)[C@@]2(Cl)C(=O)[C@]12OC(=O)c1c(O)cc(C)cc1O2
- Activity [3]: Active
- Activity [4]: Active
- Activity [5]: Active
- fold change (FC) [6]: 1.03
- fold change (FC) [7]: 10.98
- fold change (FC) [8]: 2.76
- fold change (FC) [9]: 3.61
- fold change (FC) [10]: 2.84
- fold change (FC) [11]: 2.84
- fold change (FC) [12]: 2.19
- fold change (FC) [13]: 1.94
- fold change (FC) [14]: 0.79
- fold change (FC) [15]: 2.9
- fold change (FC) [16]: 12.53
- fold change (FC) [17]: 10.86

Compound: CCN(CC)CCCC(C)Nc1ccnc2cc(Cl)ccc12 (stereo not given) [CHLOROQUINE]
- fold change (FC) [18]: 1.8

Compound: C=C(C(=O)O)[C@@H](CCCCCCCC)C(=O)O
- inhibition [1]: inactive
- inhibition [2]: inactive
